# High-throughput results from PubChem BioAssay.
# This is a sample that favours compounds with a hit; in the whole collection about 4.7% have one here.
# FXN GAA850 act: increases GAA850 frataxin promoter reporter activity; HEK293 lucGAA850 FXN promoter luciferase reporter, 24 h; percent of 10 µM SAHA response; activation, % at 6 µM; hit rate 0.56% among 360,000;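 active = activation above the average of all compounds screened plus 3 SD, cutoff fixed separately per campaign, cut at about 7.5% in these data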;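 also: 0% = DMSO wells and 100% = 10 µM SAHA wells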
# MC4R ag barr: activates human MC4R beta-arrestin recruitment; activation, % at 8.9 µM; hit rate 0.98% among 360,000; AID 540308; U2OS MC4R beta-arrestin complementation, luminescence; percent of melanotan II response, DMSO zero; P32245;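 active = activation above a per-plate cutoff, the mean activation of sample wells on that plate plus 3 SD, cut at about 8% in these data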
# Target sequence (P32245 whole entry, looked up): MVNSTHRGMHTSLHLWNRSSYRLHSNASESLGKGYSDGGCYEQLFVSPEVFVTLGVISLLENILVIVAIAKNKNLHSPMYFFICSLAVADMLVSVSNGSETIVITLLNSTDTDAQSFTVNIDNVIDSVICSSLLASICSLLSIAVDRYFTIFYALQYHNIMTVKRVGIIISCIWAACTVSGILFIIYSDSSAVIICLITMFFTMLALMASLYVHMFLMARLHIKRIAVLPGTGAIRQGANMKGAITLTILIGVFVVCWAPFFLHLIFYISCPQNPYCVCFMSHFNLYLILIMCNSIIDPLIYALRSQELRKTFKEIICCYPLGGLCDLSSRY
# m5-HT2A agonist: agonists of mouse serotonin 5-HT2A receptor (HTR2A) | CHO-K1 mHTR2A beta-arrestin complementation, luminescence; percent of 30 µM serotonin response | activation, % at 7.6 µM | hit rate 0.66% among 360,000 | AID 624169;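 active = activation above a run cutoff, the mean activation of all tested compounds plus 3 SD, cut at about 14% in these data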;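 also: 0% = plate median of compound wells and 100% = 30 µM serotonin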
# AHR activator: activators of human aryl hydrocarbon receptor. P35869. AHR-responsive luciferase reporter cells, luminescence. AID 2796. activation, % at 5 µM. hit rate 2.5% among 320,000; in the data active = activation above about 47%;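 also: 0% = vehicle wells and 100% = reference agonist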
# MC4R antagonist: antagonists of human melanocortin 4 receptor (MC4R). P32245. MC4R-expressing cells, MTII-stimulated cAMP, LANCE TR-FRET. inhibition, % at 6.5 µM. hit rate 0.48% among 360,000. AID 540295;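 active = inhibition above its plate's cutoff, the mean of tested wells on that plate plus 3 SD, cut at about 29% in these data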;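 also: 0% = Melanotan II alone and 100% = Melanotan II plus saturating MCL0020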
#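 Material – human MC4R-expressing U2OS cells · Repeats – no replicates · Detection – TR-FRET with Eu-cAMP and labeled anti-cAMP, 671 nm · Times – compound 30 min, challenge 1 h, detection 1 h · Compound – single nominal compound dose of 6.5 µM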
# MC4R barr conf: human MC4R beta-arrestin agonism confirmation; hit rate 31% among 2,400; shares compounds with MC4R ag barr; U2OS MC4R beta-arrestin recruitment, luminescence; scaled DMSO 0%, Melanotan II 100%; AID 602192; activation, % at 8.9 µM;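 active = mean activation across replicates above the hit cutoff set in the earlier primary screen, cut at about 8% in these data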
# MOR-DOR barr ag: OPRM1-OPRD1 heterodimer agonism counter-screen | AID 602194 | shares compounds with MC4R ag barr | U2OS PathHunter beta-arrestin, beta-gal luminescence; percent of deltorphin B response, DMSO zero | hit rate 5.8% among 2,400 | activation, % at 9.2 µM;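 active = mean activation across replicates exceeds the hit threshold derived in the earlier primary screen, cut at about 18% in these data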;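 also: 100% = deltorphin B at 0.9 µM final and 0% = DMSO alone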
# GAA30 FXN cntr: activates GAA30 frataxin promoter, counter-screen for GAA850 activators; activation, % at 6 µM; HEK293 lucGAA30 FXN promoter luciferase, 24 h; DMSO = 0%, 5 µM ipriflavone = 100%; hit rate 66% among 1,900; shares compounds with FXN GAA850 act; AID 588350;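 active = mean activation above the mean of solvent-only control wells plus 3 SD, cut at about 22% in these data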;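 also: counterscreen of GAA850 promoter hits where activity marks nonselective or luminescence artifacts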
# GAA850 confirm: confirmation of GAA850 frataxin (FXN) promoter activators; shares compounds with FXN GAA850 act; HEK293 lucGAA850 FXN promoter luciferase reporter, 24 h; 100% = activation by SAHA; activation, % at 6 µM; hit rate 86% among 1,900;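 active = mean activation above a set limit taken from the primary screen, cut at about 8% in these data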;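 also: 0% = DMSO wells and 100% = 10 µM SAHA wells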
# MOR ag counter: OPRM1 agonism in mouse HTR2A counterscreen | shares compounds with m5-HT2A agonist | U2OS OPRM1 beta-arrestin PathHunter, luminescence; DMSO 0%, DAMGO 9.3 µM 100% | activation, % at 9.3 µM | hit rate 5.3% among 2,300 | AID 624380;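 active = mean activation above the mean of DMSO-only wells plus 3 SD, cut at about 0.5% in these data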
# HTR2A ag conf: mouse HTR2A agonism confirmed; shares compounds with m5-HT2A agonist; CHO-K1 PathHunter beta-arrestin recruitment, luminescence; DMSO 0%, 30 µM serotonin 100%; activation, % at 7.6 µM; hit rate 19% among 2,300; AID 624381;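 active = mean activation across triplicates above the hit threshold derived in the original primary screen, cut at about 15% in these data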
# An asterisk follows results filed as active; nt = no result given.
SMILES,FXN GAA850 act,MC4R ag barr,m5-HT2A agonist,AHR activator,MC4R antagonist,MC4R barr conf,MOR-DOR barr ag,GAA30 FXN cntr,GAA850 confirm,others
CC1(C(=O)NS(=O)(=O)c2ccc(Cl)cc2)CCN1C(=O)c1ccccc1CCc1ccccc1 (stereo not drawn),1,1,6,nt,7,nt,nt,nt,nt,
O=P1(NC2CCCC2)OCC2(CO1)COP(=O)(NC1CCCC1)OC2 (stereo not drawn),1,1,4,nt,-1,nt,nt,nt,nt,
C=CCOC(=O)C1=C(C)NC(SCC(=O)Nc2nccs2)=C(C#N)C1c1ccc(Cl)cc1 (stereo not drawn),9.6*,11*,-7,6,2,2,3,14,8.9*,
COc1ccc(Cc2nnc(SC)n2-c2ccc(F)cc2)cc1OC,nt,nt,6,nt,nt,nt,nt,nt,nt,
COc1cccc(C(=O)Nc2nnc(-c3ccccc3)s2)c1,8.0*,13*,3,nt,-4,2,1,80*,35*,
Clc1ccccc1/C=N/NC1=Nc2cccc3cccc1c23,9.7*,18*,-1,37,-19,25*,8,84*,39*,
COc1ccc(NCc2nc3ccccc3n2CCOc2ccccc2)cc1,5,2,0,2,-11,nt,nt,nt,nt,
Cc1c(Cc2ccccc2)sc(NC(=O)c2ccco2)c1C(N)=O,8.8*,9.7*,7,1,-7,0,5,38*,11*,
Cc1ccc(C(=O)Nc2ncc(Cc3ccc(SC(F)F)cc3)s2)cc1,7.6*,18*,-1,6,-17,9.0*,4,-12,37*,
c1ccc(OCCCn2nnc(-c3ccc(N4CCOCC4)cc3)n2)cc1,8.6*,17*,2,5,-2,3,12,20,8.6*,
O=c1[nH]c2cc(C(F)(F)F)ccc2n1-c1cc(C(F)(F)F)ccc1O,-1,10*,15*,10,-7,1,10,nt,nt,MOR ag counter=0.6*;HTR2A ag conf=3
CCN(CC(=O)Nc1cc(Cl)ccc1C)C(=O)CCOc1ccccc1C,1,0,-1,1,0,nt,nt,nt,nt,
Cc1cc2oc(C(=O)Nc3c(C)n(C)n(-c4ccccc4)c3=O)c(C)c2cc1C,1,2,1,28,1,nt,nt,nt,nt,
CCOC(=O)c1c(CSC(=N)N)n(-c2ccc(C)cc2)c2cc(Br)c(OC(C)=O)cc12,12*,29*,-7,1,1,14*,51*,-10,38*,
Cc1ccc2nc(Nc3ccc4[nH]c(=O)[nH]c4c3)c(-n3nc(C)cc3C)nc2c1,9.1*,34*,-3,35,-4,29*,2,77*,29*,
Cc1ccc(Cl)cc1NC(=O)COC(=O)c1ccccc1O,2,2,3,-3,11,nt,nt,nt,nt,
CCOC(=O)c1ccc(S(=O)(=O)N2CCC(C(=O)NCC3CCCCC3)CC2)cc1,2,-3,-1,-1,1,nt,nt,nt,nt,
NC(Cc1ccc(Cl)cc1)c1csc(NC(=O)Nc2ccccc2)n1 (stereo not drawn),7.6*,20*,0,nt,1,22*,13,14,11*,
